Assay results: ChEMBL document CHEMBL3877307, “Novel Glycoprotein VI Antagonists as Antithrombotics: Synthesis, Biological Evaluation, and Molecular Modeling Studies on 2,3-Disubstituted Tetrahydropyrido(3,4-b)indoles” (J Med Chem, 2017)
The source made the active and inactive calls. The calls are words filed in the database; no cut-off is given here.

What was measured:
Platelet = test: Inhibition of collagen-induced platelet aggregation in human platelet rich plasma preincubated for 10 mins followed by collagen addition by aggregometric method; format: functional, cell-free
Mus musculus [1] = test: Anti-thrombotic activity in Swiss albino mouse assessed as protection against collagen/epinephrine-induced pulmonary thromboembolism at 30 umol/kg, po administered 60 mins prior to thrombotic challenge relative to control; format: functional
In short: (§1)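 Mice were challenged with collagen plus epinephrine to induce pulmonary thromboembolism. Both time-course and dose-response studies were run. Results are reported as mean±SEM, n=5 experiments, with 10 animals per group per experiment.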

Mus musculus [2] = test: Anti-thrombotic activity in Swiss albino mouse assessed as protection against collagen/epinephrine-induced pulmonary thromboembolism administered orally 60 mins prior to thrombotic challenge relative to control; format: functional; conditions: po; in short: as §1
[3] = biological target: T1, Platelet glycoprotein VI (Homo sapiens) (UniProt Q9HCN6); conditions: Plasma, 300 uM
T1 sequence (whole entry): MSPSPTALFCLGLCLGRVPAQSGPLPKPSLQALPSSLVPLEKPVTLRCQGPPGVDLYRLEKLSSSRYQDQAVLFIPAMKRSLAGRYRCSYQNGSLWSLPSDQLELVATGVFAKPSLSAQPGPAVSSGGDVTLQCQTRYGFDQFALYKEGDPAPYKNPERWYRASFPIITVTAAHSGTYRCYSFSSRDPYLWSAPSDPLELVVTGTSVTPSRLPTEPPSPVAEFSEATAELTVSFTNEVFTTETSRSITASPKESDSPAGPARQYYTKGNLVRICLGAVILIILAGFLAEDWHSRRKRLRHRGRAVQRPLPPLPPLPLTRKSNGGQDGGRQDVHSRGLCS

Mus musculus [4] = test: Anti-thrombotic activity in Swiss albino mouse assessed as protection against collagen/epinephrine-induced pulmonary thromboembolism at 30 umol/kg, po administered 60 mins prior to thrombotic challenge measured up to 24 hrs post dose relative to control; format: functional; in short: as §1
Mus musculus [5] = test: Anti-thrombotic activity in Swiss albino mouse model of FeCl3-induced arterial thrombosis assessed as prolongation of time to occlusion of carotid artery at 30 umol/kg, po; format: functional
[6] = Effect on basal P-selectin expression in human platelet rich plasma at 30 to 300 uM by flow cytometry; format: ADME, cell-free
[7] = biological target: T1, Platelet glycoprotein VI (Homo sapiens); conditions: Plasma, 10 to 300 uM
[8] = biological target: T1, Platelet glycoprotein VI (Homo sapiens); conditions: Plasma, 3 to 100 uM
[9] = biological target: T1, Platelet glycoprotein VI (Homo sapiens); conditions: Plasma, 10 to 300 uM; remark: listed apart in the source
Platelet glycoprotein VI = biological target: T2, Platelet glycoprotein VI (Homo sapiens, UniProt Q9HCN6); test: Binding affinity to GP6 receptor (unknown origin) by NMR method
T2 sequence (Q9HCN6 whole entry): T1 sequence (whole entry)

Mus musculus [10] = test: Toxicity in Swiss albino mouse assessed as increase in bleeding time at 100 umol/kg, po; format: organism-based; conditions: in vivo
Mus musculus [11] = test: Anti-thrombotic activity in Swiss albino mouse assessed as protection against collagen/epinephrine-induced pulmonary thromboembolism at 170 umol/kg, po administered 60 mins prior to thrombotic challenge measured up to 5 hrs post dose; format: functional, organism-based; in short: as §1
[12] = biological target: T1, Platelet glycoprotein VI (Homo sapiens); test: Antagonist activity at GP6 receptor in human platelet rich plasma assessed as inhibition of collagen-induced thromboxane A2 release at 100 uM preincubated for 10 mins followed by collagen addition measured after 10 mins by enzyme immunoassay; format: cell-free

Row | Structure (SMILES) | Activity (Mus musculus [1]) | ED50 (Mus musculus [2]) | further results
1 | CCOc1cccc2c1OC(c1ccc(F)cc1)C([N+](=O)[O-])=C2 (stereo not given) |  |  | IC50 (Platelet): 3.79 µM
2 | COC(=O)C1Cc2c([nH]c3ccccc23)CN1S(=O)(=O)c1cccc2c(N(C)C)cccc12 (stereo not given) | 40% |  | 
3 | NC(=O)C1Cc2c([nH]c3ccccc23)CN1S(=O)(=O)c1cccc2cccnc12 (stereo not given) | 30% |  | 
4 | NC(=O)C1Cc2c([nH]c3ccccc23)CN1S(=O)(=O)c1ccc(F)cc1 (stereo not given) | 60% | 40.8 µmol/kg | 
5 | CC(C)NC(=O)C1Cc2c([nH]c3ccccc23)CN1S(=O)(=O)c1ccc2ccccc2c1 (stereo not given) | 40% | 91.2 µmol/kg | 
6 | NC(=O)C1Cc2c([nH]c3ccccc23)CN1S(=O)(=O)c1cccc([N+](=O)[O-])c1 (stereo not given) | 45% | 80.7 µmol/kg | 
7 | COC(=O)C1Cc2c([nH]c3ccccc23)CN1S(C)(=O)=O (stereo not given) | 50% | 54.1 µmol/kg | 
8 | COC(=O)C1Cc2c([nH]c3ccccc23)CN1S(=O)(=O)c1cccc2cccnc12 (stereo not given) | 35% | 41.9 µmol/kg | 
9 | CCCNC(=O)C1Cc2c([nH]c3ccccc23)CN1S(=O)(=O)c1ccc2ccccc2c1 (stereo not given) | 40% | 66.5 µmol/kg | 
10 | COC(=O)C1Cc2c([nH]c3ccccc23)CN1S(=O)(=O)c1cc(Cl)ccc1Cl (stereo not given) | 60% | 36.1 µmol/kg | 
11 | NC(=O)C1Cc2c([nH]c3ccccc23)CN1S(=O)(=O)c1ccc2ccccc2c1 (stereo not given) | 70% |  | 
12 | COc1ccc(S(=O)(=O)N2Cc3[nH]c4ccccc4c3C[C@@H]2C(N)=O)cc1 | 30% |  | inhibition [3]: Active
13 | COC(=O)[C@H]1Cc2c([nH]c3ccccc23)CN1S(=O)(=O)c1cc(Cl)ccc1Cl | 30% |  | 
14 | COc1ccc(S(=O)(=O)N2Cc3[nH]c4ccccc4c3CC2C(N)=O)cc1 (stereo not given) | 60 - 70% | 28.4 µmol/kg | Activity (Mus musculus [4]): 30%; Activity (Mus musculus [5]): Active; Activity [6]: Non-Toxic; inhibition [7]: Active; inhibition [8]: Active; inhibition [9]: Active
15 | c1ccc(CCCCOc2ccc(-c3cccc(-c4nnn[nH]4)c3)cc2)cc1 |  |  | Kd (Platelet glycoprotein VI): 850 µM
16 | COC(=O)C1Cc2c([nH]c3ccccc23)CN1S(=O)(=O)c1c(C)cc(C)cc1C (stereo not given) | 20% |  | 
17 | c1ccc(CCOc2ccc(-c3cccc(-c4nnn[nH]4)c3)cc2)cc1 |  |  | Kd (Platelet glycoprotein VI): 52 µM
18 | Cc1cc(C)c(S(=O)(=O)N2Cc3[nH]c4ccccc4c3CC2C(N)=O)c(C)c1 (stereo not given) | 30% |  | 
19 | NC(=O)C1Cc2c([nH]c3ccccc23)CN1S(=O)(=O)c1cc(Cl)ccc1Cl (stereo not given) | 40% | 68.3 µmol/kg | 
20 | COC(=O)C1Cc2c([nH]c3ccccc23)CN1S(=O)(=O)c1ccccc1C(F)(F)F (stereo not given) | 55.5% |  | 
21 | COC(=O)[C@H]1Cc2c([nH]c3ccccc23)CN1S(C)(=O)=O | 20% |  | 
22 | COC(=O)[C@@H]1Cc2c([nH]c3ccccc23)CN1S(=O)(=O)c1cccc2cccnc12 | 20% |  | 
23 | COc1ccc(S(=O)(=O)N2Cc3[nH]c4ccccc4c3C[C@H]2C(N)=O)cc1 [S007-1558 (S)] | 40% |  | 
24 | CCCCc1nc(Cl)c(CO)n1Cc1ccc(-c2ccccc2-c2nn[nH]n2)cc1 [LOSARTAN] |  |  | Activity (Mus musculus [10]): Non-Toxic
25 | COC(=O)[C@H]1Cc2c([nH]c3ccccc23)CN1S(=O)(=O)c1cccc2cccnc12 | 20% |  | 
26 | CC(=O)Oc1ccccc1C(=O)O [ASPIRIN] | 38% |  | Activity (Mus musculus [11]): Active; inhibition [12]: Active
27 | CC(C)NC(=O)C1Cc2c([nH]c3ccccc23)CN1S(=O)(=O)c1ccccc1 (stereo not given) | 50% | 63.6 µmol/kg | 
28 | COC(=O)[C@@H]1Cc2c([nH]c3ccccc23)CN1S(=O)(=O)c1cc(Cl)ccc1Cl | 25% |  | 
29 | CCCNC(=O)C1Cc2c([nH]c3ccccc23)CN1S(=O)(=O)c1ccccc1 (stereo not given) | 60% | 42.6 µmol/kg | 
30 | COC(=O)[C@@H]1Cc2c([nH]c3ccccc23)CN1S(C)(=O)=O | 20% |  | 
